Laboratory results from ChEMBL document CHEMBL1149315, “Insertion of an aspartic acid moiety into cyclic pseudopeptides: synthesis and biological characterization of potent antagonists for the human Tachykinin NK-2 receptor” (J Med Chem, 2004).
Activity calls are given as the source filed them.

Legend:
[1] = target: T1, Substance-K receptor (Oryctolagus cuniculus) (UniProt P79218); assay: Antagonist activity at NK2 receptor in rabbit pulmonary artery assessed as effect on neurokinin A-induced mechanical activity; type: functional; conditions: filed as antagonist
T1 sequence (whole entry): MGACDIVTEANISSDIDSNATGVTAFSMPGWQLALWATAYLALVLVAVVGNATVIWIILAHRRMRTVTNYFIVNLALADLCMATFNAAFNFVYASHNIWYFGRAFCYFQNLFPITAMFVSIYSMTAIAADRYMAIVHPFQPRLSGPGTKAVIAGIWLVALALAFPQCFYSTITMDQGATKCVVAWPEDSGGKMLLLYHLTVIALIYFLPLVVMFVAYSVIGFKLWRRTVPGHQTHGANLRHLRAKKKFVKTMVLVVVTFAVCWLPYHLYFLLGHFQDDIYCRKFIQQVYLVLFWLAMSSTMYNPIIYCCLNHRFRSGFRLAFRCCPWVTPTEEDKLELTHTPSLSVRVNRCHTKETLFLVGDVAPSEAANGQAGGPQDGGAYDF
In short: (§1)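 Isolated smooth muscle strips were held in oxygenated (96% O2/4% CO2) Krebs–Henseleit at NaCl 119, NaHCO3 25, KH2PO4 1.2, MgSO4 1.5, CaCl2 2.5, KCl 4.7 and glucose 11 mM. Cumulative agonist concentration–response curves were run after 15 min antagonist incubation. pKB = log(dose ratio − 1) − log[antagonist], as the mean of individual values.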

Substance-K receptor = target: T2, Substance-K receptor (Homo sapiens, UniProt P21452); assay: Displacement of [125I]neurokinin A from human NK2 receptor expressed in CHOK1 cells; type: cell-based, CHO-K1
T2 sequence (P21452 whole entry): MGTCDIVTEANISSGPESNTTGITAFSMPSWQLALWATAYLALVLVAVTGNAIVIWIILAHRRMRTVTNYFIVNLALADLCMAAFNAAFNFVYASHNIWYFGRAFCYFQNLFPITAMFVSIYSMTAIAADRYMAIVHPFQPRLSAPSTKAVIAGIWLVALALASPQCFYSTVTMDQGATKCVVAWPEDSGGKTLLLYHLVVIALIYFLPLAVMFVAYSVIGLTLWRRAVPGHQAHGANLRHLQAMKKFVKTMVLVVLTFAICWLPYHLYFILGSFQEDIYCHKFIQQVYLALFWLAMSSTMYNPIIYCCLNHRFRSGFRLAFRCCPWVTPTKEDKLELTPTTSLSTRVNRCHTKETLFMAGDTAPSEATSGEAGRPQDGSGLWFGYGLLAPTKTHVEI
In short: (§2)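 Competition binding was run on membranes of cells stably transfected with the human receptor: U-373MG for NK-1, CHO-K1 for NK-2 and NK-3. NK-1 used [3H][Sar9]SP sulfone at 1.2 nM. Affinity is given as pKi (−log Ki).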

Substance-P receptor = Substance-P receptor (Homo sapiens, UniProt P25103); assay: Displacement of [3H][Sar9]SP sulfone from human NK1 receptor expressed in U373MG cells; type: cell-based, U-373MG ATCC; in short: as §2
Neuromedin-K receptor = target: T3, Neuromedin-K receptor (Homo sapiens, UniProt P29371); assay: Displacement of [125I][MePhe7]NKB from human NK3 receptor expressed in CHOK1 cells; type: cell-based, CHO-K1; in short: as §2
T3 sequence (P29371 whole entry): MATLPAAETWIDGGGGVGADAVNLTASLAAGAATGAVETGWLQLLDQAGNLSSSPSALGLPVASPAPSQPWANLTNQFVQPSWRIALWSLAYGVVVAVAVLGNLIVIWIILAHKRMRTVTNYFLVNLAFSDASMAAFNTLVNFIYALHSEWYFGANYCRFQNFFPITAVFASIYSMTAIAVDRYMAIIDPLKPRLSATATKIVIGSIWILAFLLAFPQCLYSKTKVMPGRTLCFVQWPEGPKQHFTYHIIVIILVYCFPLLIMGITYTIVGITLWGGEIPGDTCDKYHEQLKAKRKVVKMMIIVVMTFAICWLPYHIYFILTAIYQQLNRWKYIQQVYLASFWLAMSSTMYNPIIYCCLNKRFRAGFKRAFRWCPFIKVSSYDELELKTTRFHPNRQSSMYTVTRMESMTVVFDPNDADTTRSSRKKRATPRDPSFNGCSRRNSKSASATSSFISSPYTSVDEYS

Cavia porcellus [2] = assay: Inhibition of [beta-Ala8]NKA(4-10)-induced bronchoconstriction in intratracheally dosed anesthetized Dunkin Hartley guinea pig; type: functional; conditions: Trachea, inhaled or nasal
In short: (§3)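 Male Dunkin Hartley guinea pigs (350–400 g) were anesthetized with urethane 1.5 g/kg sc, kept at 36 °C and ventilated at 60 strokes/min. After two reproducible control responses to agonist (1 nmol/kg iv, jugular vein), antagonist was given intratracheally near the bronchial bifurcation. Dosing was 5 and 30 min before challenge, with challenges repeated every 30 min up to 4 h. Bronchoconstriction = insufflation pressure rise over basal (mmHg), expressed as % inhibition of control.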

[3] = target: Substance-P receptor (Cavia porcellus) (UniProt P30547); assay: Antagonist activity at NK1 receptor in guinea pig ileum assessed as effect on substance P methyl ester-induced mechanical activity; type: functional, tissue-based; in short: as §1
Cavia porcellus [4] = assay: Inhibition of [beta-Ala8]NKA(4-10)-induced bronchoconstriction in anesthetized Dunkin Hartley guinea pig at 100 nmol/kg, it relative to control; type: functional, organism-based; conditions: 10 nmol/kg, in the assay text read “10 nmol/kg” for “100 nmol/kg”; in short: as §3
[5] = target: T4, Substance-K receptor (Rattus norvegicus) (UniProt P16610); assay: Antagonist activity at NK2 receptor in rat urinary bladder assessed as effect on beta-Ala8]NKA(4-10)-induced mechanical activity; type: functional; conditions: filed as antagonist; in short: as §1
T4 sequence (whole entry): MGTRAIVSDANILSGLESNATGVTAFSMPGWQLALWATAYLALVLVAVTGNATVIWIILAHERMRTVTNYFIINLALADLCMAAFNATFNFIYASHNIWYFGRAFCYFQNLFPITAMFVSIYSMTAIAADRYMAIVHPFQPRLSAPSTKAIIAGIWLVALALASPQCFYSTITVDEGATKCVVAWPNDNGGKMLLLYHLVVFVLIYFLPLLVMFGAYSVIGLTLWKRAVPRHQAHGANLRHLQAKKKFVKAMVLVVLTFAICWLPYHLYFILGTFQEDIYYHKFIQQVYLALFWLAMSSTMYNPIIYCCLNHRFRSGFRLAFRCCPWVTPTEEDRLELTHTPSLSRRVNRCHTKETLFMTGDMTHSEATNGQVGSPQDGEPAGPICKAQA

[6] = target: T5, Neuromedin-K receptor (Cavia porcellus) (UniProt P30098); assay: Antagonist activity at NK3 receptor in guinea pig ileum assessed as effect on senktide-induced mechanical activity; type: functional, tissue-based; conditions: filed as antagonist
T5 sequence (whole entry): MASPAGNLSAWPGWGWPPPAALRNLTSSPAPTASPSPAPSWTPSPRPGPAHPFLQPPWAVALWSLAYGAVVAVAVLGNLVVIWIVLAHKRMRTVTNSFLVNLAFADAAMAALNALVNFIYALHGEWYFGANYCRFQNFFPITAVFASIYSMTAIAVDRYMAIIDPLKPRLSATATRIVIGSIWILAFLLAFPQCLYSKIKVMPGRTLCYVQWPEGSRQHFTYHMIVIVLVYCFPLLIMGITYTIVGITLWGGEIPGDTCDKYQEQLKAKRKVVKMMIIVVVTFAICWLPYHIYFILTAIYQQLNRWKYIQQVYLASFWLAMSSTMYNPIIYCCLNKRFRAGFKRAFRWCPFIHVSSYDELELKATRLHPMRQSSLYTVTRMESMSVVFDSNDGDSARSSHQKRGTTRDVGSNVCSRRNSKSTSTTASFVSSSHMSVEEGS

Cavia porcellus [7] = assay: Inhibition of [beta-Ala8]NKA(4-10)-induced bronchoconstriction in anesthetized Dunkin Hartley guinea pig at 10 nmol/kg, it relative to control; type: functional; in short: as §3

Chain of Substance-P receptor (Cavia porcellus) (P30547 whole entry): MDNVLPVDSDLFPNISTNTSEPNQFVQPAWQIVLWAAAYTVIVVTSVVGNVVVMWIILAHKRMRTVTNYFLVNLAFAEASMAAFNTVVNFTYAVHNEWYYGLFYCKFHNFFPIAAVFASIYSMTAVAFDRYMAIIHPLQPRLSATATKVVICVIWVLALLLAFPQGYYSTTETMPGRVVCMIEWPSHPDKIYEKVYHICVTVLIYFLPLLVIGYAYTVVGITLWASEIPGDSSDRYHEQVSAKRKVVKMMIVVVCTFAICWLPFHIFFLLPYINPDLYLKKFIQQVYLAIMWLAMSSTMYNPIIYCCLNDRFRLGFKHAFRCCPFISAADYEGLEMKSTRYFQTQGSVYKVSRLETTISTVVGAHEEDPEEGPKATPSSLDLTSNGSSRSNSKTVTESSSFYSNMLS
Chain of Substance-P receptor (P25103 whole entry): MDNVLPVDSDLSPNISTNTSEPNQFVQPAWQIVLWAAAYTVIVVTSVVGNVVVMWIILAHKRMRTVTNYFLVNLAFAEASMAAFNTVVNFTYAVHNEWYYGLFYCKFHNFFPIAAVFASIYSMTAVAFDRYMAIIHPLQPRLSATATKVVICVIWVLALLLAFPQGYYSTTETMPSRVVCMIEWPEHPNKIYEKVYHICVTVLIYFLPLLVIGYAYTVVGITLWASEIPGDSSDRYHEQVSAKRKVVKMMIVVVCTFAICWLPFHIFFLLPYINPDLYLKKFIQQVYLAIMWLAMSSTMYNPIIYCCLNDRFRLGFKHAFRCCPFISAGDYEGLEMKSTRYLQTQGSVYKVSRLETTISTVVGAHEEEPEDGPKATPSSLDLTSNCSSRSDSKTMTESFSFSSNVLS

Compound	pKb [1]	Ki (Substance-K receptor)	pKb [5]	also measured
N[C@@H]1CC(=O)N[C@@H](Cc2c[nH]c3ccccc23)C(=O)N[C@@H](Cc2ccccc2)C(=O)N[C@H](Cc2ccccc2)CNC1=O	7.9	2 nM (antagonist)	–	–
NS(=O)(=O)N1CCN(CC(=O)N[C@@H]2CC(=O)N[C@@H](Cc3c[nH]c4ccccc34)C(=O)N[C@@H](Cc3ccccc3)C(=O)N[C@H](Cc3ccccc3)CNC2=O)CC1	–	0.1 nM (antagonist)	9.5	Ki (Substance-P receptor): 200 nM (antagonist); Ki (Neuromedin-K receptor): 7940 nM (antagonist); ED50 (Cavia porcellus [2]): 0.00027 µmol/kg; pKb [3]: < 5.5; Activity (Cavia porcellus [4]): Active; pKb [6]: 5.9
O=C1CCC(=O)N[C@@H](Cc2c[nH]c3ccccc23)C(=O)N[C@@H](Cc2ccccc2)C(=O)N[C@H](Cc2ccc(Cl)c(Cl)c2)CN1	8.1	–	8.1	–
O=C1C[C@H](N2CCOCC2)C(=O)NC[C@@H](Cc2ccccc2)NC(=O)[C@H](Cc2ccccc2)NC(=O)[C@H](Cc2c[nH]c3ccccc23)N1	8.5	–	8.9	–
O=C1C[C@@H](NC(=O)CN2CCC(N3CCCCC3)CC2)C(=O)NC[C@@H](Cc2ccccc2)NC(=O)[C@H](Cc2ccccc2)NC(=O)[C@H](Cc2c[nH]c3ccccc23)N1	–	–	9.2	pKb ([3]; filed as antagonist): 6.8; pKb [6]: 5.8
O=C1C[C@@H](N2CCOCC2)C(=O)NC[C@@H](Cc2ccccc2)NC(=O)[C@H](Cc2ccccc2)NC(=O)[C@H](Cc2c[nH]c3ccccc23)N1	8.9	–	9.2	pKb ([3]; filed as antagonist): 6.2; pKb [6]: 6.1
O=C1C[C@H](NC2CCOCC2)C(=O)NC[C@@H](Cc2ccccc2)NC(=O)[C@H](Cc2ccccc2)NC(=O)[C@H](Cc2c[nH]c3ccccc23)N1	8.6	1 nM (antagonist)	–	–

Second part, led by results:

pKb [1]	Ki (Substance-K receptor)	pKb [5]	Compound	also measured
7.7	1.58 nM (antagonist)	–	O=C1C[C@@H](N2CCNCC2)C(=O)NC[C@@H](Cc2ccccc2)NC(=O)[C@H](Cc2ccccc2)NC(=O)[C@H](Cc2c[nH]c3ccccc23)N1	–
8.2	1.58 nM (antagonist)	–	O=C1C[C@@H](N2CCCCC2)C(=O)NC[C@@H](Cc2ccccc2)NC(=O)[C@H](Cc2ccccc2)NC(=O)[C@H](Cc2c[nH]c3ccccc23)N1	–
–	0.158 nM (antagonist)	9.7	O=C1C[C@@H](NC(=O)CN2CCC(N3CCOCC3)CC2)C(=O)NC[C@@H](Cc2ccccc2)NC(=O)[C@H](Cc2ccccc2)NC(=O)[C@H](Cc2c[nH]c3ccccc23)N1	Ki (Substance-P receptor): 126 nM (antagonist); inhibition in vivo at 0.01 µmol/kg (Cavia porcellus [7]): 80%; Ki (Neuromedin-K receptor): 1260 nM (antagonist); ED50 (Cavia porcellus [2]): 0.00015 µmol/kg; pKb ([3]; filed as antagonist): 7.5; Activity (Cavia porcellus [4]): Active; pKb [6]: 6.4
8.4	0.251 nM (antagonist)	8	O=C1C[C@@H](N2CCOCC2)C(=O)NC[C@@H](Cc2ccc(Cl)c(Cl)c2)NC(=O)[C@H](Cc2ccccc2)NC(=O)[C@H](Cc2c[nH]c3ccccc23)N1	–
7.2	15.8 nM (antagonist)	–	N[C@@H]1CC(=O)NC[C@@H](Cc2ccccc2)NC(=O)[C@H](Cc2ccccc2)NC(=O)[C@H](Cc2c[nH]c3ccccc23)NC1=O	–
8.6	0.2 nM (antagonist)	8.9	N[C@H]1CC(=O)N[C@@H](Cc2c[nH]c3ccccc23)C(=O)N[C@@H](Cc2ccccc2)C(=O)N[C@H](Cc2ccc(Cl)c(Cl)c2)CNC1=O	–
7.5	–	–	N[C@H]1CC(=O)N[C@@H](Cc2c[nH]c3ccccc23)C(=O)N[C@@H](Cc2ccccc2)C(=O)N[C@H](Cc2ccccc2)CNC1=O	–
8.1	0.158 nM (antagonist)	–	N[C@@H]1CC(=O)N[C@@H](Cc2c[nH]c3ccccc23)C(=O)N[C@@H](Cc2ccccc2)C(=O)N[C@H](Cc2ccc(Cl)c(Cl)c2)CNC1=O	–
7.7	–	–	N[C@H]1CC(=O)NC[C@@H](Cc2ccccc2)NC(=O)[C@H](Cc2ccccc2)NC(=O)[C@H](Cc2c[nH]c3ccccc23)NC1=O	–
9.2	0.0631 nM (antagonist)	9.1	O=C1C[C@@H](NC2CCOCC2)C(=O)NC[C@@H](Cc2ccccc2)NC(=O)[C@H](Cc2ccccc2)NC(=O)[C@H](Cc2c[nH]c3ccccc23)N1	pKb ([3]; filed as antagonist): 6.1; pKb [6]: 6.4
